Data as given in ChEMBL document CHEMBL3862028, “Exploring N-Arylsulfonyl-l-proline Scaffold as a Platform for Potent and Selective αvβ1 Integrin Inhibitors” (ACS Med Chem Lett, 2016).

What was measured:
[1] = target: Integrin alpha-V/beta-1 (Homo sapiens, UniProt P05556+P06756); test: Inhibition of integrin alphaVbeta1 (unknown origin)-mediated CHO cell adhesion to fibronectin preincubated for 15 to 30 mins followed by 60 min incubation for adhesion by crystal violet staining based cell adhesion assay
Chain of Integrin alpha-V/beta-1 (P05556 21-798 limits assumed): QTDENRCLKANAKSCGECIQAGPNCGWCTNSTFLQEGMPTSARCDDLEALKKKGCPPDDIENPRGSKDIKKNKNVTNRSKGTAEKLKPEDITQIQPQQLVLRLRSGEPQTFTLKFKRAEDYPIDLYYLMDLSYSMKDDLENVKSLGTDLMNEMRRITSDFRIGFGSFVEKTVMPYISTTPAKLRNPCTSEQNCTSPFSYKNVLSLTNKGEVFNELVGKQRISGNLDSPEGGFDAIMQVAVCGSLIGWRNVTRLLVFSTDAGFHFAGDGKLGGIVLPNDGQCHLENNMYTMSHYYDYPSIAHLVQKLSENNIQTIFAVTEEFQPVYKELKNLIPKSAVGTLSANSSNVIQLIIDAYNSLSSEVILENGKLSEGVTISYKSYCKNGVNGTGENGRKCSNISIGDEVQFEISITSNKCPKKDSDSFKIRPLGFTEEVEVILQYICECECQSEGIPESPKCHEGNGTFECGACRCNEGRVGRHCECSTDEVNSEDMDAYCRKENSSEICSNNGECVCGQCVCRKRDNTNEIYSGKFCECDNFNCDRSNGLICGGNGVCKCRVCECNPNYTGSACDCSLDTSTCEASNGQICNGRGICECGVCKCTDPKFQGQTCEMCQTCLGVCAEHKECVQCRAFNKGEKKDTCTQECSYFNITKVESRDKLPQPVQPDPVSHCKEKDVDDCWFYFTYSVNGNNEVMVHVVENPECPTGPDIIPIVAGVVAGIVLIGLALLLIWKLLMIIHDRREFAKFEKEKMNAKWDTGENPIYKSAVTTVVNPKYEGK
Chain of Integrin alpha-V/beta-1 (P06756 31-889 limits assumed): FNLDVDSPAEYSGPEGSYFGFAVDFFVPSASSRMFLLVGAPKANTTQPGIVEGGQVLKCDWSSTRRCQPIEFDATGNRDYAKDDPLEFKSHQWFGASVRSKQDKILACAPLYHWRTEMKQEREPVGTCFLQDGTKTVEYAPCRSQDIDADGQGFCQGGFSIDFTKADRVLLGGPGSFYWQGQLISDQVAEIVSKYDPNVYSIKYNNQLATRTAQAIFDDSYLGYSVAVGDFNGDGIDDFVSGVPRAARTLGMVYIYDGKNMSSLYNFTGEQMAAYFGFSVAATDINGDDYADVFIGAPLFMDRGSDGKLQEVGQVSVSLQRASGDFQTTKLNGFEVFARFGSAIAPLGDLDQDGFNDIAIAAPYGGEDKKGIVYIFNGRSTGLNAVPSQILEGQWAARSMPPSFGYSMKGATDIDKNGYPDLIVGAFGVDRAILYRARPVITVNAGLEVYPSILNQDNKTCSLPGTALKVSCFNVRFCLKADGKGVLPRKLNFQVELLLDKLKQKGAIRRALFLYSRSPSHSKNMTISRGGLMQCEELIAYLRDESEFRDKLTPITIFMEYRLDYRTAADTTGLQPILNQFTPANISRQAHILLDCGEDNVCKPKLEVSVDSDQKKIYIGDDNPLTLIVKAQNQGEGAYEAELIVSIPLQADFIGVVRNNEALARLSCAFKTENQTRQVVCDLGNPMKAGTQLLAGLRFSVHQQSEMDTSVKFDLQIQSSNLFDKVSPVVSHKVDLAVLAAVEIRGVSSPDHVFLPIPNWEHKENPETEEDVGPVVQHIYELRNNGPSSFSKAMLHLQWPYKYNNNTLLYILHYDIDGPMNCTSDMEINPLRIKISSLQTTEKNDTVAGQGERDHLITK
Chain of Integrin alpha-V/beta-1 (P06756 891-1048 limits assumed): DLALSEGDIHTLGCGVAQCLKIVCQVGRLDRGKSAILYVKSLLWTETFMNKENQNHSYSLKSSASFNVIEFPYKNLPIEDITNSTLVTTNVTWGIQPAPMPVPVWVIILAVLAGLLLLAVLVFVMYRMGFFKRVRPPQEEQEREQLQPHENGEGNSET
Method in brief: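 α5-deficient CHO cells engineered to express αvβ1 were tested for adhesion to fibronectin (0.3 mg/ml). Values reported as pIC50 (–logIC50, M) with standard deviation, n=3.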

[2] = target: Integrin alpha-V/beta-3 (Homo sapiens, UniProt P05106+P06756); test: Inhibition of human integrin alphaVbeta3-mediated human SW480 cell adhesion to fibrinogen preincubated for 15 to 30 mins followed by 60 min incubation for adhesion by crystal violet staining based cell adhesion assay
Chain of Integrin alpha-V/beta-3 (P05106 27-788 limits assumed): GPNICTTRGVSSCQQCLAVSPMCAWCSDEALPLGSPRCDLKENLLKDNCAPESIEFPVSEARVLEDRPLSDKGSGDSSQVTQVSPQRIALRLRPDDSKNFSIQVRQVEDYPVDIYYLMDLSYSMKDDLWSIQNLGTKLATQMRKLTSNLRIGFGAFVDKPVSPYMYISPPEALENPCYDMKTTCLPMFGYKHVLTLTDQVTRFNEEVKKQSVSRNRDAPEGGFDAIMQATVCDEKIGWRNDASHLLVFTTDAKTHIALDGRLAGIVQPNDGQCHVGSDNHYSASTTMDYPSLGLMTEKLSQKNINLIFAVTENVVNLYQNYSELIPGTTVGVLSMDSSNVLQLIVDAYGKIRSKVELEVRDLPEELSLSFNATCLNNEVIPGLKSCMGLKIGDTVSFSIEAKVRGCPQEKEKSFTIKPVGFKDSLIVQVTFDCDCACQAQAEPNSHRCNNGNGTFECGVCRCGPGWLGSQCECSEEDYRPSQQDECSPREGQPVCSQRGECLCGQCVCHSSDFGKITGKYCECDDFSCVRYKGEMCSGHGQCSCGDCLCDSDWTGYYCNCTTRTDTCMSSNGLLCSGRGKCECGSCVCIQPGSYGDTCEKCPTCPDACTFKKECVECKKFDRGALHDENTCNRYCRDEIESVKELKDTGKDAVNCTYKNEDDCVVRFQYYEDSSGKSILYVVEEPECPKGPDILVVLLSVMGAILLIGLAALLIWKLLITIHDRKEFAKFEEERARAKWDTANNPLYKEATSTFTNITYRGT
Chain of Integrin alpha-V/beta-3 (P06756 31-889 limits assumed): as the sequence (P06756 31-889 limits assumed) above
Chain of Integrin alpha-V/beta-3 (P06756 891-1048 limits assumed): as the sequence (P06756 891-1048 limits assumed) above
Method in brief: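 Adhesion of SW480 cells transfected with human β3 to fibrinogen (1 mg/ml), isolating αvβ3. Values reported as pIC50 (–logIC50, M) with standard deviation, n=3.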

[3] = target: Integrin alpha-V/beta-5 (Homo sapiens, UniProt P06756+P18084); test: Inhibition of human wild type integrin alphaVbeta5-mediated human SW480 cell adhesion to vitronectin preincubated for 15 to 30 mins followed by 60 min incubation for adhesion by crystal violet staining based cell adhesion assay
Chain of Integrin alpha-V/beta-5 (P06756 31-889 limits assumed): as the sequence (P06756 31-889 limits assumed) above
Chain of Integrin alpha-V/beta-5 (P06756 891-1048 limits assumed): as the sequence (P06756 891-1048 limits assumed) above
Chain of Integrin alpha-V/beta-5 (P18084 24-799 limits assumed): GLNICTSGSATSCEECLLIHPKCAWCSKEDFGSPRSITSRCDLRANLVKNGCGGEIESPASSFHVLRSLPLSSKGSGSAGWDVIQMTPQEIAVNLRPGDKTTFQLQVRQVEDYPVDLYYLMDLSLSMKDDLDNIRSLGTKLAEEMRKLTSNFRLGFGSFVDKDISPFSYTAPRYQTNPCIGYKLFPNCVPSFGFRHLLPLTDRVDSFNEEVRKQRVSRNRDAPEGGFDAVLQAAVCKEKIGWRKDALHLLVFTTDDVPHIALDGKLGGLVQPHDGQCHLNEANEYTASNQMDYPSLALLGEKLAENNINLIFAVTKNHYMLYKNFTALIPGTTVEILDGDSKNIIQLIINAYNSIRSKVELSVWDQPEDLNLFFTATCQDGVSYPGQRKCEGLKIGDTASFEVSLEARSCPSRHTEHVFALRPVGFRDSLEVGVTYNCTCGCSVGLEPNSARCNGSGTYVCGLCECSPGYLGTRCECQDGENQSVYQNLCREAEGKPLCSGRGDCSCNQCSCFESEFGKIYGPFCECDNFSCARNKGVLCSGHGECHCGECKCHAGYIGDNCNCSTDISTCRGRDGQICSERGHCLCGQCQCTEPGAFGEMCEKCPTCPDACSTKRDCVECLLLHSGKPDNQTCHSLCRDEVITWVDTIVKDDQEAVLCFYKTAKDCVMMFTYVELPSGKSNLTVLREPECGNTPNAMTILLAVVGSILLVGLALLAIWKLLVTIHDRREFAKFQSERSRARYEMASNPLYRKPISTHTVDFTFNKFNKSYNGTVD
Method in brief: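 Wild-type SW480 cells adhering to vitronectin (0.1 mg/ml) served to isolate αvβ5. Values reported as pIC50 (–logIC50, M) with standard deviation, n=3.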

[4] = target: Integrin alpha-V/beta-8 (Homo sapiens, UniProt P06756+P26012); test: Inhibition of human integrin alphaVbeta8-mediated human SNB19 cell adhesion to recombinant human TGFbeta1 LAP preincubated for 15 to 30 mins followed by 60 min incubation for adhesion by crystal violet staining based cell adhesion assay; design: species or system SNB-19
Method in brief: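 The αvβ8-expressing glioma line SNB19 was tested for adhesion to recombinant human TGFβ1 LAP (1 mg/ml). Values reported as pIC50 (–logIC50, M) with standard deviation, n=3.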

[5] = target: Integrin alpha-5/beta-1 (Homo sapiens, UniProt P05556+P08648); test: Inhibition of human integrin alpha5beta1-mediated human SW480 cell adhesion to fibronectin preincubated for 15 to 30 mins followed by 60 min incubation for adhesion by crystal violet staining based cell adhesion assay
Chain of Integrin alpha-5/beta-1 (P05556 21-798 limits assumed): as the sequence (P05556 21-798 limits assumed) above
Chain of Integrin alpha-5/beta-1 (P08648 42-894 limits assumed): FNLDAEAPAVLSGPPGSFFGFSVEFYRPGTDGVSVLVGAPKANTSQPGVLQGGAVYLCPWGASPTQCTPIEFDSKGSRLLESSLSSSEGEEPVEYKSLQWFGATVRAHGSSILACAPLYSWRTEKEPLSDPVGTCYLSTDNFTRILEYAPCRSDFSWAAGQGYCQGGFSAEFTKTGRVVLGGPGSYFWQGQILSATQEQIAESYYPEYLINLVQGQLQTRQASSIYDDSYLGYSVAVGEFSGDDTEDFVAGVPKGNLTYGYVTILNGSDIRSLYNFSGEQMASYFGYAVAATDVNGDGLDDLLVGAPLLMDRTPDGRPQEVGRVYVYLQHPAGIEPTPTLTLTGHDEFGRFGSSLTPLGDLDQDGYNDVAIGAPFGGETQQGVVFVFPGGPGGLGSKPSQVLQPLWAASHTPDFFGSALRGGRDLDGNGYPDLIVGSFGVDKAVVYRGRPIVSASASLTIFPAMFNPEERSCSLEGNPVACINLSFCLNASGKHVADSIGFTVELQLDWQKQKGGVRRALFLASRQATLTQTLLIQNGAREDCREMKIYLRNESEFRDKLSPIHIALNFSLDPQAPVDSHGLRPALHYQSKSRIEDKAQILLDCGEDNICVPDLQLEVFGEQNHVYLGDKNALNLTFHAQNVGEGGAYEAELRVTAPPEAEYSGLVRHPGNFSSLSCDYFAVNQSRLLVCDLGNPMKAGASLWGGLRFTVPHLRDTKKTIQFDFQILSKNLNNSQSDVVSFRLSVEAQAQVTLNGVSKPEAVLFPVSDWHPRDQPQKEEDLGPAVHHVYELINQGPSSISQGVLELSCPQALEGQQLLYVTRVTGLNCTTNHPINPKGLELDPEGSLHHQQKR
Chain of Integrin alpha-5/beta-1 (P08648 895-1049 limits assumed): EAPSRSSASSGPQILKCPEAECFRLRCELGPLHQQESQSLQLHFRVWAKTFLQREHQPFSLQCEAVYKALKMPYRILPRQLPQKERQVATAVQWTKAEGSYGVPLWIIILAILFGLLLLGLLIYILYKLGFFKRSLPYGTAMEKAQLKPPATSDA
Method in brief: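 Colon carcinoma SW480 cells plated on fibronectin (0.3 mg/ml) to isolate α5β1-dependent adhesion. Values reported as pIC50 (–logIC50, M) with standard deviation, n=3.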

| IC50 ([1]; read-out: IC50) [nM] | other results | Compound |
| --- | --- | --- |
| 16 | – | N=C(N)NCCCCC(=O)Nc1ccc(C[C@H](NC(=O)[C@@H]2CSCN2S(=O)(=O)c2ccccc2)C(=O)O)cc1 |
| 0.31 to 0.32 | IC50 ([1]; read-out: pIC50 (converted)): 0.316 nM; IC50 [2]: > 10000 nM; IC50 [3]: 200 nM; IC50 [4]: > 10000 nM; IC50 [5]: > 10000 nM | O=C(CCCCNC1=NCCN1)Nc1ccc(C[C@H](NC(=O)[C@@H]2CCCN2S(=O)(=O)c2ccccc2)C(=O)O)cc1 |
| 0.31 to 0.32 | IC50 ([1]; read-out: pIC50 (converted)): 0.316 nM; IC50 [2]: 4000 nM; IC50 [3]: 160 nM; IC50 [4]: 2000 nM; IC50 [5]: 3200 nM | N=C(N)NCCCCC(=O)Nc1ccc(C[C@H](NC(=O)[C@@H]2CCCCN2S(=O)(=O)c2ccccc2)C(=O)O)cc1 |
| 0.06 | IC50 [2]: 160 nM; IC50 [3]: > 10000 nM; IC50 [4]: 40 nM; IC50 [5]: 63 nM | N=C(N)Nc1cccc(C(=O)Nc2ccc(C[C@H](NC(=O)[C@@H]3CCCN3S(=O)(=O)c3ccccc3)C(=O)O)cc2)c1 |
| – | IC50 ([1]; cho, read-out: IC50): > 10000 nM; IC50 ([1]; read-out: pIC50 (converted)): > 10000 nM | C[C@@]1(C(=O)N[C@@H](Cc2ccc(NC(=O)CCCCNC(=N)N)cc2)C(=O)O)CCCN1S(=O)(=O)c1ccccc1 |
| 0.5 | – | N=C(N)NCCCCC(=O)Nc1ccc(C[C@H](NC(=O)[C@@H]2C[C@@H](F)CN2S(=O)(=O)c2ccccc2)C(=O)O)cc1 |
| 790 | – | Cc1cc(C)cc(S(=O)(=O)N2CCC[C@H]2C(=O)N[C@@H](Cc2ccc(NC(=O)CCCNC(=N)N)cc2)C(=O)O)c1 |
| 320 | – | Cc1ccc(NCCCC(=O)Nc2ccc(C[C@H](NC(=O)[C@@H]3CCCN3S(=O)(=O)c3ccccc3)C(=O)O)cc2)nc1 |
| 0.5 | – | N=C(N)NCCCCC(=O)Nc1ccc(C[C@H](NC(=O)[C@@H]2C[C@H](F)CN2S(=O)(=O)c2ccccc2)C(=O)O)cc1 |
| 50 | – | N=C(N)NCCCCC(=O)Nc1ccc(C[C@H](NC(=O)[C@@H]2CCCN2S(=O)(=O)c2cccs2)C(=O)O)cc1 |
| 0.63 | IC50 [2]: > 10000 nM; IC50 [3]: > 10000 nM; IC50 [4]: > 10000 nM; IC50 [5]: > 10000 nM | N=C(N)NCCCCC(=O)Nc1ccc(C[C@H](NC(=O)[C@@H]2CCCN2S(=O)(=O)c2ccccc2)C(=O)O)cc1 |
| 50 | – | N=C(N)Nc1ccc(CC(=O)Nc2ccc(C[C@H](NC(=O)[C@@H]3CCCN3S(=O)(=O)c3ccccc3)C(=O)O)cc2)cc1 |
| 0.2 | IC50 [2]: > 10000 nM; IC50 [3]: > 10000 nM; IC50 [4]: 400 nM; IC50 [5]: > 10000 nM | O=C(CCCNc1ccccn1)Nc1ccc(C[C@H](NC(=O)[C@@H]2CCCN2S(=O)(=O)c2ccccc2)C(=O)O)cc1 |
| 0.02 | – | N=C(N)NCCCC(=O)Nc1ccc(C[C@H](NC(=O)[C@@H]2CCCN2S(=O)(=O)c2ccccc2)C(=O)O)cc1 |
| 160 | – | N=C(N)NCCCCC(=O)Nc1ccc(C[C@H](NC(=O)[C@@H]2CCN2S(=O)(=O)c2ccccc2)C(=O)O)cc1 |
| 2 | – | O=C(CCCCNc1ccccn1)Nc1ccc(C[C@H](NC(=O)[C@@H]2CCCN2S(=O)(=O)c2ccccc2)C(=O)O)cc1 |
| 2 | – | N=C(N)N[C@H]1CC[C@@H](C(=O)Nc2ccc(C[C@H](NC(=O)[C@@H]3CCCN3S(=O)(=O)c3ccccc3)C(=O)O)cc2)CC1 |
| 13 | – | N=C(N)NCCCCC(=O)Nc1ccc(C[C@H](NC(=O)[C@@H]2CCCN2S(=O)(=O)c2cccc([N+](=O)[O-])c2)C(=O)O)cc1 |

| IC50 ([1]; read-out: IC50) [nM] | other results | Compound |
| --- | --- | --- |
| 630 | – | N=C(N)NCCCCC(=O)Nc1ccc(C[C@H](NC(=O)[C@@H]2CCCN2S(=O)(=O)c2ccccc2[N+](=O)[O-])C(=O)O)cc1 |
| 32 | – | N=C(N)NCCCCC(=O)Nc1ccc(C[C@H](NC(=O)[C@@H]2CCCN2S(=O)(=O)c2cccnc2)C(=O)O)cc1 |
| 6300 | – | Cc1ccc(S(=O)(=O)N2CCC[C@H]2C(=O)N[C@@H](Cc2ccc(NC(=O)CCCCNC(=N)N)cc2)C(=O)O)c2ccccc12 |
| 500 | – | Cc1cc(F)ccc1S(=O)(=O)N1CCC[C@H]1C(=O)N[C@@H](Cc1ccc(NC(=O)CCCCNC(=N)N)cc1)C(=O)O |
| 0.13 | – | O=C(CCCNC1=NCCN1)Nc1ccc(C[C@H](NC(=O)[C@@H]2CCCN2S(=O)(=O)c2ccccc2)C(=O)O)cc1 |
| 2 | – | O=C(CCCCNC1=NCCCN1)Nc1ccc(C[C@H](NC(=O)[C@@H]2CCCN2S(=O)(=O)c2ccccc2)C(=O)O)cc1 |
| 0.25 | IC50 [2]: 2000 nM; IC50 [3]: 1600 nM; IC50 [4]: 2500 nM; IC50 [5]: 3200 nM | N=C(N)NCCCC(=O)Nc1ccc(C[C@H](NC(=O)[C@@H]2CCCCN2S(=O)(=O)c2ccccc2)C(=O)O)cc1 |
| 630 | – | Cc1ccc(S(=O)(=O)N2CCC[C@H]2C(=O)N[C@@H](Cc2ccc(NC(=O)CCCNC(=N)N)cc2)C(=O)O)cc1 |
| 79 | – | CN(C)c1cccc2c(S(=O)(=O)N3CCC[C@H]3C(=O)N[C@@H](Cc3ccc(NC(=O)CCCCNC(=N)N)cc3)C(=O)O)cccc12 |
| 800 | – | N=C(N)NCCCCC(=O)Nc1ccc(C[C@H](NC(=O)[C@@H]2C=CCN2S(=O)(=O)c2ccccc2)C(=O)O)cc1 |
| 2500 | – | N=C(N)NCCCCC(=O)Nc1ccc(C[C@H](NC(=O)[C@@H]2CCCN2S(=O)(=O)c2ccc3ccccc3c2)C(=O)O)cc1 |
| 200 | – | Cc1cccc(NCCCC(=O)Nc2ccc(C[C@H](NC(=O)[C@@H]3CCCN3S(=O)(=O)c3ccccc3)C(=O)O)cc2)n1 |
| 2500 | – | N=C(N)NC12CC3CC(C1)CC(C(=O)Nc1ccc(C[C@H](NC(=O)[C@@H]4CCCN4S(=O)(=O)c4ccccc4)C(=O)O)cc1)(C3)C2 |
| 2000 | – | CC1(C)SCN(S(=O)(=O)c2ccccc2)[C@@H]1C(=O)N[C@@H](Cc1ccc(NC(=O)CCCCNC(=N)N)cc1)C(=O)O |
| 800 | – | N=C(N)Nc1ccc(C(=O)Nc2ccc(C[C@H](NC(=O)[C@@H]3CCCN3S(=O)(=O)c3ccccc3)C(=O)O)cc2)cc1 |
| – | IC50 ([1]; cho, read-out: IC50): > 10000 nM; IC50 ([1]; read-out: pIC50 (converted)): > 10000 nM | Cc1cc(C)c(S(=O)(=O)N2CCC[C@H]2C(=O)N[C@@H](Cc2ccc(NC(=O)CCCCNC(=N)N)cc2)C(=O)O)c(C)c1 |
| 40 | – | N=C(N)NCCCCC(=O)Nc1ccc(C[C@H](NC(=O)[C@@H]2CCCN2S(=O)(=O)c2cc(F)cc(F)c2)C(=O)O)cc1 |
